From ChEMBL document CHEMBL1151750, “The fourth molybdenum containing enzyme mARC: cloning and involvement in the activation of N-hydroxylated prodrugs” (J Med Chem, 2008)

Assays:
Format in all cases: microsomes
Conditions in all cases: Microsome
[1] = target: T1, Mitochondrial amidoxime-reducing component 1 (Homo sapiens) (UniProt Q5VT66); test: (§1) Specific activity at molybdenum cofactor/metal-free precursor molybopterin bound human recombinant mARC1 expressed in Escherichia coli TP1000 assessed as reduction to debrisoquine in complete reconstituted system containing microsomal cyt b5, NADH and microsomal NADH cyt b5 reductase per mg of protein at 0.5 mM by HPLC analysis
T1 sequence (whole entry): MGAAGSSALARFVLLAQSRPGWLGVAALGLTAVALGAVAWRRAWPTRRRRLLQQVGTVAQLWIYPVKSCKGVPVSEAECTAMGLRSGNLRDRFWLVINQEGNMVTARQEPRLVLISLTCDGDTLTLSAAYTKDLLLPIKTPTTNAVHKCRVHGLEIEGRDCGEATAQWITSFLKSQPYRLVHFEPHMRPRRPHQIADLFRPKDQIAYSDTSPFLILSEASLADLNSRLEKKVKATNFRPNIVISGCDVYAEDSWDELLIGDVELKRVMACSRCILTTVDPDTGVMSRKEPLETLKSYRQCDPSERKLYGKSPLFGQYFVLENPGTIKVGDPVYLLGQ
Summary of the method: (§2)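 His6-tagged human mARC1 expressed in E. coli TP1000 (22 °C, IPTG induction, 1 mM sodium molybdate added) and Ni-NTA purified. Assay mix: 100 µg mARC1, 0.05 U pig liver microsomal NADH cyt b5 reductase, 200 pmol microsomal cyt b5, 0.5 mM N-hydroxylated substrate, 1 mM NADH, 100 mM potassium phosphate pH 6.0. Omitted components as stated per line. Aerobic, 37 °C, 3 min preincubation, NADH start, 15 or 20 min, methanol stop. Product quantified by HPLC; mean ± SD, n=4.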

[2] = target: T1, Mitochondrial amidoxime-reducing component 1 (Homo sapiens); test: as §1, with “pentamidine monoamidoxime” for “debrisoquine”; summary of the method: as §2
[3] = target: T1, Mitochondrial amidoxime-reducing component 1 (Homo sapiens); test: as §1, with “pentamidine” for “debrisoquine”; summary of the method: as §2
[4] = target: T1, Mitochondrial amidoxime-reducing component 1 (Homo sapiens); test: as §1, with “to benzamidine” for “to debrisoquine”, “in” for “in complete”, “cyt b5 and” for “cyt b5,”, “NADH without” for “NADH and”, “NADH cytochrome” for “NADH cyt”; summary of the method: as §2
[5] = target: T1, Mitochondrial amidoxime-reducing component 1 (Homo sapiens); test: as §1, with “benzamidine” for “debrisoquine”, “in” for “in complete”, “containing” for “containing microsomal cyt b5,”, “reductase without microsomal cytochrome b5” for “reductase”; summary of the method: as §2
[6] = target: T1, Mitochondrial amidoxime-reducing component 1 (Homo sapiens); test: as §1, with “benzamidine” for “debrisoquine”; summary of the method: as §2
[7] = target: T1, Mitochondrial amidoxime-reducing component 1 (Homo sapiens); test: as §1, with “melagatran” for “debrisoquine”; summary of the method: as §2
[8] = target: T1, Mitochondrial amidoxime-reducing component 1 (Homo sapiens); test: as §1, with “guanabenz” for “debrisoquine”; summary of the method: as §2
[9] = target: T1, Mitochondrial amidoxime-reducing component 1 (Homo sapiens); test: as §1, with “diminazene” for “debrisoquine”; summary of the method: as §2
[10] = target: T1, Mitochondrial amidoxime-reducing component 1 (Homo sapiens); test: as §1, with “diminazene monoamidoxime” for “debrisoquine”; summary of the method: as §2

## N/C(=N\O)N1CCc2ccccc2C1
[1]
  Activity: 15.9 nmol/min

## N/C(=N\O)c1ccc(OCCCCCOc2ccc(/C(N)=N/O)cc2)cc1
[2]
  Activity: 0.56 nmol/min
[3]
  Activity: 0.49 nmol/min

## N/C(=N\O)c1ccccc1
[4]
  Activity: 0.2 nmol/min
[5]
  Activity: 0.23 nmol/min
[6]
  Activity: 1.3 nmol/min

## N/C(=N\O)c1ccc(CNC(=O)[C@@H]2CCN2C(=O)[C@H](NCC(=O)O)C2CCCCC2)cc1
[7]
  Activity: 0.48 nmol/min

## N=C(NO)N/N=C/c1c(Cl)cccc1Cl
[8]
  Activity: 20.4 nmol/min

## N=C(N)c1ccc(OCCCCCOc2ccc(/C(N)=N\O)cc2)cc1
[3]
  Activity: 6.59 nmol/min

## N/C(=N\O)c1ccc(/N=N/Nc2ccc(/C(N)=N/O)cc2)cc1
[9]
  Activity: 0.05 nmol/min
[10]
  Activity: 4.31 nmol/min
